{"data": "Results of several laboratories", "target": "Protein-tyrosine kinase 2-beta (PTK2B, Homo sapiens, UniProt Q14289)", "note": "Compare with care: the assays were run in different laboratories."}
{"Structure (SMILES)": "Cc1cnc(NC2CCOCC2)nc1-n1cnc(C(=O)NC(CN)c2cc(F)cc(Cl)c2)c1 (stereo not shown)", "effect on": "enzyme activity", "mode": "inhibitor", "method": "radiometric", "tested at": "1 µM", "measurement": "remaining activity", "value": "99%"}
{"Structure (SMILES)": "CC(C)(O)[C@H]1CC[C@H](Nc2ccc3ncc(-c4cccc(C(F)(F)F)c4)n3n2)CC1", "effect on": "enzyme activity", "mode": "inhibitor", "tested at": "1 µM", "measurement": "remaining activity", "value": "94.4%"}
{"Structure (SMILES)": "Nc1ncnc2occ(-c3ccc(NC(=O)Nc4cc(C(F)(F)F)ccc4F)cc3)c12", "effect on": "cell-free assay", "mode": "inhibitor", "tested at": "20 µM", "measurement": "remaining signal", "value": "2.8%"}
{"Structure (SMILES)": "C[C@H](c1ccc(F)cc1)N(Cc1cccc(C(=O)O)c1)C(=O)c1cnc2ccccc2c1", "effect on": "cell-free assay", "method": "competition with immobilised ligand", "tested at": "1 µM", "measurement": "remaining binding", "value": "100%"}
{"Structure (SMILES)": "O=C(Nc1cnn(-c2csc(C(=O)NC3COC3)c2)c1)Nc1ccccc1Cl", "effect on": "enzyme activity", "mode": "inhibitor", "tested at": "5 µM", "measurement": "remaining activity", "value": "93.5%"}
{"Structure (SMILES)": "COc1cc2c(Nc3ccc(Br)cc3F)ncnc2cc1OCC1CCN(C)CC1", "effect on": "cell-free assay", "tested at": "0.5 µM", "measurement": "remaining signal", "value": "99.5%"}
{"Structure (SMILES)": "CCN(CC)CCNC(=O)c1c(C)[nH]c(/C=C2\\C(=O)Nc3ccc(F)cc32)c1C", "effect on": "enzyme activity", "mode": "inhibitor", "tested at": "1 µM", "measurement": "remaining activity", "value": "30%"}
{"Structure (SMILES)": "CC/C(=N\\NC(=O)NCc1cccc(O)c1)c1ccc(O)c(C)c1O", "effect on": "enzyme activity", "mode": "inhibitor", "tested at": "0.1 µM", "measurement": "inhibition", "value": "-0.1%"}
{"Structure (SMILES)": "CNC(=O)c1cc(Oc2ccc(NC(=O)Nc3ccc(Cl)c(C(F)(F)F)c3)cc2)ccn1", "effect on": "enzyme activity", "mode": "inhibitor", "tested at": "0.3 µM", "measurement": "inhibition", "value": "-3%"}
{"Structure (SMILES)": "COc1cc2ncnc(Nc3ccc(Oc4ccccc4)cc3C)c2cc1OC", "effect on": "enzyme activity", "mode": "inhibitor", "tested at": "1 µM", "measurement": "inhibition", "value": "3%"}
{"Structure (SMILES)": "Cc1nc(C2CCN(C(=O)c3ccc(OC(F)(F)F)cc3N)CC2)c2ncc(N3CCN(C)CC3)cc2n1", "effect on": "cell-free assay", "method": "competition with immobilised ligand", "tested at": "1 µM", "measurement": "remaining binding", "value": "100%"}
{"Structure (SMILES)": "COc1cc(Cl)c(C(=O)N[C@@H](CN[C@H]2CC[C@@H](N)CC2)Cc2ccc(C#N)cc2)cc1-c1ccc(CN[C@H](C)c2ccc(C)cc2)o1", "effect on": "enzyme activity", "mode": "inhibitor", "tested at": "1 µM", "measurement": "remaining activity", "value": "101%"}
{"Structure (SMILES)": "COc1cc2ncnc(Nc3ccc(F)c(Cl)c3)c2cc1OCCCN1CCOCC1", "effect on": "cell-free assay", "tested at": "0.5 µM", "measurement": "remaining signal", "value": "98.9%"}
{"Structure (SMILES)": "CCCCN(CCCC)C(=O)CN1C[C@H](c2cc(OC)c3c(c2)OCO3)[C@@H](C(=O)O)[C@@H]1CC(C)(C)CCC", "effect on": "cell-free assay", "method": "competition with immobilised ligand", "tested at": "1 µM", "measurement": "remaining binding", "value": "100%"}
{"Structure (SMILES)": "CCN(CC)c1ccc(C2=NNC(=O)CC2C)cc1[N+](=O)[O-] (stereo not shown)", "effect on": "enzyme activity", "mode": "inhibitor", "tested at": "10 µM", "measurement": "remaining activity", "value": "97%"}
{"Structure (SMILES)": "Nc1c(C(=O)NCc2ccc(C(=O)NCCCC3CCCCC3)cc2)cnn1-c1ccccc1", "effect on": "cell-free assay", "method": "competition with immobilised ligand", "tested at": "0.1 µM", "measurement": "remaining binding", "value": "99%"}
{"Structure (SMILES)": "Cc1ccc(C(=O)Nc2ccc(CN3CCN(C)CC3)c(C(F)(F)F)c2)cc1C#Cc1cnc2cccnn12", "effect on": "enzyme activity", "mode": "inhibitor", "tested at": "23.5 nM", "measurement": "remaining activity", "value": "45%"}
{"Structure (SMILES)": "O=c1nc(-c2ccccn2)sc2ccccc12", "effect on": "cell-free assay", "method": "competition with immobilised ligand", "tested at": "1 µM", "measurement": "remaining binding", "value": "100%"}
{"Structure (SMILES)": "CCN(CC)CCNC(=O)c1c(C)[nH]c(/C=C2\\C(=O)Nc3ccc(F)cc32)c1C", "effect on": "enzyme activity", "mode": "inhibitor", "tested at": "10 µM", "measurement": "inhibition", "value": "97%"}
